Assay results taken from the array DNA melting data of Ke et al. (doi:10.1101/2024.01.08.574731).

What was measured:
[1] = melting temperature; fluorescence melt of hairpins on a sequencing array, two-state fit, raised by 9.35 °C to match UV melts; settings: sodium 0.088 M
In short: (§1)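 Hairpins were imaged by Cy3 fluorescence on a sequenced MiSeq flow cell with annealed Cy3 and quencher oligos, in 50 mM Na-HEPES pH 8.0, 25 mM NaCl, in 2.5 °C steps up to 60 °C. Bootstrapped two-state fits of normalised signals gave melting temperature and folding enthalpy. Four replicates were combined by inverse variance, and fitted temperatures were raised by 9.35 °C to match UV melts.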

[2] = folding enthalpy; higher = less favourable; fluorescence melt of hairpins on a sequencing array, two-state fit; settings: sodium 0.088 M
In short: as §1

GTCATTGGAAACGATGAC (((((.(....).)))))
Tm [1]: 46.7 °C
folding enthalpy [2]: -41.1 kcal/mol

GGATACGAAAGTAATCC ((((((....))).)))
Tm [1]: 44.6 °C
folding enthalpy [2]: -27 kcal/mol

GCCTGAGGAAACTCAAGC ((.((((....)))).))
Tm [1]: 35.1 °C
folding enthalpy [2]: -21.6 kcal/mol

GCGGCAGCCCGC ((((....))))
Tm [1]: 59.1 °C
folding enthalpy [2]: -10.3 kcal/mol

GATCATTGAAATGATC ((((((....))))))
Tm [1]: 46 °C
folding enthalpy [2]: -36.8 kcal/mol

GATATACCGAAAGGTATC (((..(((....))))))
Tm [1]: 32.8 °C
folding enthalpy [2]: -13.3 kcal/mol

GATCACTTAGTGATC ((((((...))))))
Tm [1]: 58.6 °C
folding enthalpy [2]: -37 kcal/mol

GTTATGGGAAACTATAAC (((((.(....).)))))
Tm [1]: 34.6 °C
folding enthalpy [2]: -23.8 kcal/mol

GTTCGCGAAAGCGTCAAC ((((((....)))..)))
Tm [1]: 28.1 °C
folding enthalpy [2]: -9.05 kcal/mol

GATCTTCCTTAAGATC ((((((....))))))
Tm [1]: 42.1 °C
folding enthalpy [2]: -27.8 kcal/mol

GGATCTGGAAACAGATCC (((((((....)))))))
Tm [1]: 62.4 °C
folding enthalpy [2]: -47.9 kcal/mol

GCGGAGGGAAACCCCCGC ((((.((....)).))))
Tm [1]: 57.6 °C
folding enthalpy [2]: -38.9 kcal/mol

GATCAACTATTTGATC ((((((....))))))
Tm [1]: 42.4 °C
folding enthalpy [2]: -31.5 kcal/mol

GGGAGCGAAAGCTGCCC ((((((....))).)))
Tm [1]: 60.5 °C
folding enthalpy [2]: -15.1 kcal/mol

GCTCGTGGAAACATGAGC ((((.((....)).))))
Tm [1]: 54.5 °C
folding enthalpy [2]: -37.1 kcal/mol

CCAATGAAAATTGG (((((....)))))
Tm [1]: 41.9 °C
folding enthalpy [2]: -18.1 kcal/mol

GGAGATGAAAATCTCC ((((((....))))))
Tm [1]: 57.6 °C
folding enthalpy [2]: -36.2 kcal/mol

GATCGACGGCTCGATC ((((((....))))))
Tm [1]: 50.5 °C
folding enthalpy [2]: -42.7 kcal/mol

GGCCAACGAAAGTTTGCC (((.(((....))).)))
Tm [1]: 50.7 °C
folding enthalpy [2]: -45.6 kcal/mol

GCAATTGGAAACAATCGC ((.((((....)))).))
Tm [1]: 38.8 °C
folding enthalpy [2]: -27.4 kcal/mol

GTGGAGGGAAACCTCCGC (.(((((....))))).)
Tm [1]: 56.2 °C
folding enthalpy [2]: -37.6 kcal/mol

ATTGGGAAACCAAT (((((....)))))
Tm [1]: 40.3 °C
folding enthalpy [2]: -16.9 kcal/mol

GAGCAGGGAAACCTGCCC (.(((((....))))).)
Tm [1]: 42.1 °C
folding enthalpy [2]: -12.8 kcal/mol

GGGCACGGAAACACGCCC ((((..(....)..))))
Tm [1]: 46.2 °C
folding enthalpy [2]: -30.7 kcal/mol

GCCTGGCGAAAGCGAGGC ((((.((....)).))))
Tm [1]: 68.2 °C
folding enthalpy [2]: -26.8 kcal/mol

GCCCCGCGAAAGCGGAGC ((.((((....)))).))
Tm [1]: 68.1 °C
folding enthalpy [2]: -22 kcal/mol

GATCTCGTACGAGATC ((((((....))))))
Tm [1]: 61.7 °C
folding enthalpy [2]: -39.7 kcal/mol

GACGAGGGAAACCTCGCC (.(((((....))))).)
Tm [1]: 52.3 °C
folding enthalpy [2]: -14.3 kcal/mol

GATGGCGAAAGCCCGATC ((((((....)))..)))
Tm [1]: 27.7 °C
folding enthalpy [2]: -9.89 kcal/mol

GCGGGTCCGAAAGGACGC (((..(((....))))))
Tm [1]: 52.5 °C
folding enthalpy [2]: -11.3 kcal/mol

GGCATGCGAAAGCAGCC (((.(((....))))))
Tm [1]: 64.3 °C
folding enthalpy [2]: -21.6 kcal/mol

CGTGTGCGGAAACGCACG (((..(((....))))))
Tm [1]: 54.5 °C
folding enthalpy [2]: -6.54 kcal/mol

GAAGTGCGAAAGCAATTC (((.(((....))).)))
Tm [1]: 52.8 °C
folding enthalpy [2]: -28.2 kcal/mol

GCGTAGTACGC ((((...))))
Tm [1]: 53.1 °C
folding enthalpy [2]: -20.8 kcal/mol

GCAGAGGCGAAAGCCTGC (((..(((....))))))
Tm [1]: 56.7 °C
folding enthalpy [2]: -14.5 kcal/mol

GGTCCCGGAAACGGGGTC (..((((....))))..)
Tm [1]: 42.8 °C
folding enthalpy [2]: -14.4 kcal/mol

GGTACACGAAAGTGACC (((.(((....))))))
Tm [1]: 46.4 °C
folding enthalpy [2]: -18.4 kcal/mol

GTAATTCGAAAGAAATAC (((.(((....))).)))
Tm [1]: 33 °C
folding enthalpy [2]: -16.9 kcal/mol

GCGGAGTCCCGC ((((....))))
Tm [1]: 55.7 °C
folding enthalpy [2]: -21.1 kcal/mol

GGTGGGCGAAAGCCTACC (((.(((....))).)))
Tm [1]: 65.6 °C
folding enthalpy [2]: -22.3 kcal/mol

GATCCCGCATGGGATC ((((((....))))))
Tm [1]: 68 °C
folding enthalpy [2]: -32.9 kcal/mol

GGACACGAAAGTGTCTCC ((((((....)))..)))
Tm [1]: 53.8 °C
folding enthalpy [2]: -9.39 kcal/mol

GTACGCGGAAACGTGTAC ((((.((....)).))))
Tm [1]: 54.6 °C
folding enthalpy [2]: -28.1 kcal/mol

GCCTCGCGAAAGCGCGGC (((.(((....))).)))
Tm [1]: 61.3 °C
folding enthalpy [2]: -40.8 kcal/mol

GCGTCCGCGAAAGCGCGC (((..(((....))))))
Tm [1]: 53.5 °C
folding enthalpy [2]: -16.9 kcal/mol

GCCAGTTCGAAAGAAGGC (((..(((....))))))
Tm [1]: 37.1 °C
folding enthalpy [2]: -20.2 kcal/mol
